Measurements of several laboratories.
MINK1: Misshapen-like kinase 1 (MINK1, Homo sapiens, UniProt Q8N4C8)
RIOK1: Serine/threonine-protein kinase RIO1 (RIOK1, Homo sapiens, UniProt Q9BRS2)
SLC22A11: Solute carrier family 22 member 11 (SLC22A11, Homo sapiens, UniProt Q9NSA0)

Structure (SMILES)	target	assay	setting	measurement	value
CCCCC(=O)Nc1ccc(-c2ccc3ncn(CCC)c(=O)c3c2)cn1	MINK1	binding, competition with immobilised ligand	0.5 µM	remaining binding	99%
CNS(=O)(=O)c1ccc(Nc2ncc(C(F)(F)F)c(N3CCC[C@](C)(O)C3)n2)c(C)c1	RIOK1	binding, competition with immobilised ligand	1 µM	remaining binding	99%
C[C@@H]1CC(=O)NN=C1c1ccc(NN=C(C#N)C#N)cc1	SLC22A11	transporter uptake, inhibitor	25 µM	inhibition	76.1%
Cc1cc(F)cc2c(CCC(=O)N[C@@H]3C(=O)NC[C@H]3O)c(-c3ccc(F)cc3)[nH]c12	Alpha-2A adrenergic receptor (ADRA2A, Homo sapiens, UniProt P08913)	cell-free assay	10 µM	inhibition	26%
CCCCC1C(=O)N(c2ccccc2)N(c2ccccc2)C1=O	SLC22A11	transporter uptake, inhibitor	25 µM	inhibition	82.7%
NC/C(=C\F)COc1cccc(Cn2c(=S)[nH]c(=O)c3[nH]cnc32)c1	Diamine oxidase [copper-containing] (AOC1, Homo sapiens, UniProt P19801)	enzyme activity, inhibitor	1 µM	inhibition	2.46%
CC(=O)Oc1ccccc1C(=O)Nc1ncc([N+](=O)[O-])s1	SLC22A11	transporter uptake, inhibitor	25 µM	inhibition	76.5%
CCN1/C(=C/C(C)=O)Sc2ccc(F)cc21	5-hydroxytryptamine receptor 3A (HTR3A, Homo sapiens, UniProt P46098)	ligand displacement, radioligand	10 µM	inhibition	0%
COc1ccc2oc(-c3ccc4nc(N)oc4c3)c/c(=N\c3ccccc3NC(=O)CCN)c2c1	Transient receptor potential cation channel subfamily M member 7 (TRPM7, Homo sapiens, UniProt Q96QT4)	binding	1 µM	remaining binding	106%
O=C(O)CCc1nc(-c2ccccc2)c(-c2ccccc2)o1	SLC22A11	transporter uptake, inhibitor	25 µM	inhibition	81.6%
Cc1cc(O)c(-c2ccc([C@@H](C)CN(C)C)cc2)c2c1[nH]c(=O)c1sccc12	Serine/threonine-protein kinase Nek8 (NEK8, Homo sapiens, UniProt Q86SG6)	enzyme activity, inhibitor	0.1 µM	inhibition	4.95%
O=C(ON1C(=O)CCC1=O)c1cc(C(F)(F)F)cc(C(F)(F)F)c1	CD209 antigen (CD209, Homo sapiens, UniProt Q9NNX6)	cell-free assay	pH 7.4	kinact	0.00574 s⁻¹
CN(CCOc1ccc(CC2SC(=O)NC2=O)cc1)c1ccccn1 (stereo not drawn)	SLC22A11	transporter uptake, inhibitor	25 µM	inhibition	94.1%
C[C@]1(O)CCCN(c2nc(Nc3ccc(S(=O)(=O)N[C@H]4CC[C@H](CN5CCN(c6ccc(C7CCC(=O)NC7=O)cc6F)CC5)CC4)cc3F)ncc2C(F)(F)F)C1 (stereo partly drawn)	STE20-like serine/threonine-protein kinase (SLK, Homo sapiens, UniProt Q9H2G2)	binding, competition with immobilised ligand	1 µM	remaining binding	34%
C1=C/COCc2cc(ccc2OCCN2CCCC2)Nc2nccc(n2)-c2cccc(c2)COC/1	Tyrosine-protein kinase ABL1 (ABL1, Homo sapiens, UniProt P00519, T315I)	binding	0.1 µM	remaining binding	13%
C#Cc1cc(-c2cc(Nc3nc(N[C@@H](C)c4ccc(F)cn4)ncc3Cl)n[nH]2)ccc1C=O	MINK1	enzyme activity, inhibitor	0.2 µM	inhibition	55.9%
Cc1cc(S(=O)(=O)N[C@H]2CC[C@H](CN3CCN(c4ccc(C5CCC(=O)NC5=O)cc4F)CC3)CC2)ccc1Nc1ncc(C(F)(F)F)c(N2CCC[C@](C)(O)C2)n1 (stereo partly drawn)	RIOK1	binding, competition with immobilised ligand	1 µM	remaining binding	79%
CCCCC1=NC2(CCCC2)C(=O)N1Cc1ccc(-c2ccccc2-c2nnn[nH]2)cc1	SLC22A11	transporter uptake, inhibitor	25 µM	inhibition	50 to 90%
